Measured values: ChEMBL document CHEMBL5331142, “Novel 1,4-Dihydropyridines as Specific Binders and Activators of SIRT3 Impair Cell Viability and Clonogenicity and Downregulate Hypoxia-Induced Targets in Cancer Cells” (J Med Chem, 2023)
Active and inactive are the calls of the source. No cut-off for these calls is given here.

Columns and labels:
[1] = biological target: T1, NAD-dependent protein deacetylase sirtuin-3, mitochondrial (Homo sapiens) (UniProt Q9NTG7); test: Activation of N-terminal his-tagged human SIRT3 (114 to 380 residues) deacylation activity expressed in Escherichia coli at 100 uM using ACS2-acK642 as substrate in presence of NAD+ by NADH oxidation-coupled enzymatic assay
T1 sequence (whole entry): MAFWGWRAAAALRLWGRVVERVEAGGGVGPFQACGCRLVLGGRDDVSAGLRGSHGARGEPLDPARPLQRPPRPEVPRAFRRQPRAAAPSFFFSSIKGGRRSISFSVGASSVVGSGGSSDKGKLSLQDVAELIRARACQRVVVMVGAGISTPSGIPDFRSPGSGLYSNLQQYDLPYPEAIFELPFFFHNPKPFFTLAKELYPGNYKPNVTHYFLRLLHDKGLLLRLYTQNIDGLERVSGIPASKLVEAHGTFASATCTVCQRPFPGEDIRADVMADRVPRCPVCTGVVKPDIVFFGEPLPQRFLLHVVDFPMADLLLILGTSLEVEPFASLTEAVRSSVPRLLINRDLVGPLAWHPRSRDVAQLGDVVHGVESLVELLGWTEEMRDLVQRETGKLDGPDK
Procedure, shortened: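 Coupled PncA/GDH deacylation assay following NADPH oxidation to NADP+. 1.5 μM SIRT3 (E. coli-expressed, tag removed) with 50 μM ACS2-acK642 peptide and 100 μM NAD+, compound at 100 μM, 5% final DMSO.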

[2] = biological target: T1, NAD-dependent protein deacetylase sirtuin-3, mitochondrial (Homo sapiens); test: Activation of N-terminal his-tagged human SIRT3 (114 to 380 residues) deacylation activity expressed in Escherichia coli at 10 uM using ACS2-acK642 as substrate in presence of NAD+ by NADH oxidation-coupled enzymatic assay; conditions: filed as activator
Procedure, shortened: (§1)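 Coupled PncA/GDH deacylation assay following NADPH oxidation to NADP+. 1.5 μM sirtuin, 50 μM substrate peptide, 100 μM NAD+, compound at 10 μM, 5% final DMSO. Isoform-specific physiological substrates: p53-acK381 (SIRT1), […] (SIRT2), ACS2-acK642 (SIRT3), CPS1-succK537 (SIRT5). Sirtuins expressed in E. coli, Ni-NTA purified, tag cleaved, then size-exclusion chromatography.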

MDA-MB-231 [3] = test: Downregulation of HIF1alpha expression in human MDA-MB-231 cells at 1 uM incubated for 48 hrs under hypoxia condition by Western blot analysis; assay type: functional, cell-based
CAL-62 [4] = test: Downregulation of HIF1alpha expression in human CAL-62 cells at 1 uM incubated for 48 hrs under hypoxia condition by Western blot analysis; assay type: functional, cell-based
CAL-62 [5] = test: Downregulation of EPAS-1 expression in human CAL-62 cells at 1 uM incubated for 48 hrs under hypoxia condition by Western blot analysis; assay type: functional, cell-based
CAL-62 [6] = test: Downregulation of CA-IX expression in human CAL-62 cells at 1 uM incubated for 48 hrs under hypoxia condition by Western blot analysis; assay type: functional, cell-based
MDA-MB-231 [7] = test: Downregulation of EPAS-1 expression in human MDA-MB-231 cells at 1 uM incubated for 48 hrs under hypoxia condition by Western blot analysis; assay type: functional, cell-based
MDA-MB-231 [8] = test: Downregulation of CA-IX expression in human MDA-MB-231 cells at 1 uM incubated for 48 hrs under hypoxia condition by Western blot analysis; assay type: functional, cell-based
[9] = biological target: T2, NAD-dependent protein deacetylase sirtuin-3, mitochondrial (Homo sapiens, UniProt Q9NTG7); test: Binding affinity to N-terminal his-tagged human SIRT3 (114 to 380 residues) assessed as dissociation constant by SPR analysis
T2 sequence (Q9NTG7 whole entry): T1 sequence (whole entry)
Procedure, shortened: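 SPR with SIRT3 amine-coupled to the chip (sodium acetate pH 4.0; 1500–4000 RU). Analytes diluted to 200 μM in HBSP (20 mM Hepes, 150 mM NaCl, 0.005% P20; 2% DMSO), injected at 5, 10, 20, 40, 80 μM at 30 μL/min. Dissociation after 180 s. Reference chip lacked ligand. Apparent KD by Scatchard analysis. Run twice.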

CAL-62 [10] = test: Anticancer activity against human CAL-62 cells assessed as reduction in cell viability at 50 uM incubated for 24 to 48 hrs under hypoxia condition by trypan blue exclusion assay; assay type: functional, cell-based; conditions: time 24-48 hrs, TDE = time-dependent effect
Procedure, shortened: (§2)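 CAL-62 cells in RPMI 1640 with 10% FBS, treated with 50 μM compound (DMSO) for 24 and 48 h. Hypoxia induced with 200 μM CoCl2, kept in the medium during treatment. Viable cells counted by 0.4% trypan blue staining on a hemocytometer.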

CAL-62 [11] = test: Downregulation of CA-IX expression in human CAL-62 cells at 50 uM incubated for 48 hrs under hypoxia condition by Western blot analysis; assay type: functional, cell-based
Procedure, shortened: (§3)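 CAL-62 or MDA-MB-231 cells made hypoxic with 200 μM CoCl2 for 24 h, then treated with 50 μM compound for 48 h with CoCl2 retained. Lysates (15 or 50 μg protein) immunoblotted for HIF-1α, EPAS-1 or CA-IX with ACTB, ECL detection. 3-TYP (1 μM) as control.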

[12] = biological target: T1, NAD-dependent protein deacetylase sirtuin-3, mitochondrial (Homo sapiens); test: Activation of human SIRT3 overexpressing in human MDA-MB-231 cells assessed as increase in GDH activity at 50 uM incubated for 4 hrs by absorbance assay; assay type: cell-based
Procedure, shortened: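 MDA-MB-231 cells exposed 4 h to 50 μM compound. 10^6 cells lysed in GDH assay buffer for 10 min on ice. Supernatant mixed with developer and glutamate, incubated 3 min at 37 °C, absorbance read at 450 nm with buffer blank subtracted. SIRT3-overexpressing MDA-MB-231 cells served as reference.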

CAL-62 [13] = test: Anticancer activity against human CAL-62 cells assessed as reduction in cell viability at 50 uM incubated for 24 to 48 hrs under normoxia condition by trypan blue exclusion assay; assay type: functional, cell-based; conditions: time 24-48 hrs, TDE = time-dependent effect; procedure, shortened: as §2
CAL-62 [14] = test: Downregulation of HIF1alpha expression in human CAL-62 cells at 50 uM incubated for 48 hrs under hypoxia condition by Western blot analysis; assay type: functional, cell-based; procedure, shortened: as §3
CAL-62 [15] = test: Inhibition of clonogenicity in human CAL-62 cells at 50 uM incubated for 24 to 48 hrs under hypoxia condition by crystal violet staining based assay; assay type: functional; conditions: time 24-48 hrs
Procedure, shortened: (§4)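 CAL-62 cells at 80–90% confluence treated with 50 μM compound for 24 or 48 h, in normoxia or with 200 μM CoCl2 (hypoxia). 500 cells replated per 100 mm dish and grown about 7 days. Colonies fixed in 4% formaldehyde, stained with 0.5% crystal violet, and counted.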

CAL-62 [16] = test: Inhibition of clonogenicity in human CAL-62 cells at 50 uM incubated for 24 to 48 hrs under normoxia condition by crystal violet staining based assay; assay type: functional; conditions: time 24-48 hrs; procedure, shortened: as §4
[17] = biological target: NAD-dependent protein deacylase sirtuin-5, mitochondrial (Homo sapiens) (UniProt Q9NXA8); test: Activation of N-terminal his-tagged human SIRT5 (34 to 302 residues) expressed in Escherichia coli at 10 uM using p53-acK381 as substrate in presence of NAD+ by NADH oxidation-coupled enzymatic assay
[18] = biological target: T3, NAD-dependent protein deacetylase sirtuin-2 (Homo sapiens) (UniProt Q8IXJ6); test: Activation of N-terminal his-tagged human SIRT2 (43 to 356 residues) expressed in Escherichia coli at 10 uM using p53-acK381 as substrate in presence of NAD+ by NADH oxidation-coupled enzymatic assay
T3 sequence (whole entry): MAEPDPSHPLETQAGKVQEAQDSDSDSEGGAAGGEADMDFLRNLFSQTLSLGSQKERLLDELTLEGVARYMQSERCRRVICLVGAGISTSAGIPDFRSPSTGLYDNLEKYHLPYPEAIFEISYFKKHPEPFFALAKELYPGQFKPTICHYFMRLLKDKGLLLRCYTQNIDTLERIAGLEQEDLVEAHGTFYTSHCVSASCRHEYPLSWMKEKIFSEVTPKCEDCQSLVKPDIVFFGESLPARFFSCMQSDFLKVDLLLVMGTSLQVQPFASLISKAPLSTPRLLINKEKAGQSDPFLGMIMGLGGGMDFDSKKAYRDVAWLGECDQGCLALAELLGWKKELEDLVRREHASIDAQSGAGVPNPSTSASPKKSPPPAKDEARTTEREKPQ

[19] = biological target: T4, NAD-dependent protein deacetylase sirtuin-1 (Homo sapiens) (UniProt Q96EB6); test: Activation of N-terminal his-tagged human SIRT1 expressed in Escherichia coli at 10 uM using p53-acK381 as substrate in presence of NAD+ by NADH oxidation-coupled enzymatic assay; procedure, shortened: as §1
T4 sequence (whole entry): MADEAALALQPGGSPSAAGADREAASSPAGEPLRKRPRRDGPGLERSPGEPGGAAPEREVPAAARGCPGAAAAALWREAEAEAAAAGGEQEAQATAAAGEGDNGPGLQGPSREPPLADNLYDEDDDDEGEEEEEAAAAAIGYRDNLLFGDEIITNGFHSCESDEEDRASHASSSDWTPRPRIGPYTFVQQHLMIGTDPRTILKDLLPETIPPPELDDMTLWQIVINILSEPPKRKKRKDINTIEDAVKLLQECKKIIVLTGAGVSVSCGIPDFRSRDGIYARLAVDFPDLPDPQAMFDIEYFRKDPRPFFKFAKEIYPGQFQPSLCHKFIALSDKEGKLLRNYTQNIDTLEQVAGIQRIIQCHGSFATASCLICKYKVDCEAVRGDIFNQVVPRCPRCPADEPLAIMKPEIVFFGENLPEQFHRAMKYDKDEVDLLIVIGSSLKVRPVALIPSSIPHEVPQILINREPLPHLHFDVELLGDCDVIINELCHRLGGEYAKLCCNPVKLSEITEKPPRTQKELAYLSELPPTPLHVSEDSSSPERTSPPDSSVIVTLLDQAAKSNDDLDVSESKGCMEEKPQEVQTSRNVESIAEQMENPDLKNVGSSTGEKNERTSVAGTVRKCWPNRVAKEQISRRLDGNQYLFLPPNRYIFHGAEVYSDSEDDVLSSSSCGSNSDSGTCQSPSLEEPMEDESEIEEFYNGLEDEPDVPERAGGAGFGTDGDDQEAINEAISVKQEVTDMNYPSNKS

NAD-dependent protein deacylase sirtuin-5, mitochondrial (Homo sapiens), sequence (Q9NXA8 37-310 limits assumed): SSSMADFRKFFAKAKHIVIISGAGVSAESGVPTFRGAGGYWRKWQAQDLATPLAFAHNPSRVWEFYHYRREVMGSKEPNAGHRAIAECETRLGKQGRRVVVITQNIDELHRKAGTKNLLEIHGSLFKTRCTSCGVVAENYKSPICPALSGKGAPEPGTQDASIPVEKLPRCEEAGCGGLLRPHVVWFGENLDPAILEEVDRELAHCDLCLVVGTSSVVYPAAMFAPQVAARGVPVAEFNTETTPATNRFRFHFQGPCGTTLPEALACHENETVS

| Compound | Activity ([1]; filed as activator) | Activity [2] | other results |
| --- | --- | --- | --- |
| CCOC(=O)C1=CN(C(=O)c2cccc(Br)c2)C=C(C(=O)OCC)C1c1ccccc1 | 214% | 120% |  |
| CCOC(=O)C1=CN(C(=O)c2ccc(C#N)cc2)C=C(C(=O)OCC)C1c1ccccc1 |  | 120% |  |
| CCOC(=O)C1=CN(C(=O)c2ccc(Br)cc2)C=C(C(=O)OCC)C1c1ccccc1 | 184% | 120% |  |
| c1cncc(-c2cnn[nH]2)c1 |  |  | Activity (MDA-MB-231 [3]): inactive; Activity (CAL-62 [4]): inactive; Activity (CAL-62 [5]): inactive; Activity (CAL-62 [6]): inactive; Activity (MDA-MB-231 [7]): inactive; Activity (MDA-MB-231 [8]): inactive |
| CCOC(=O)C1=CN(C(=O)c2ccc([N+](=O)[O-])cc2)C=C(C(=O)OCC)C1c1ccccc1 |  | 120% |  |
| CCOC(=O)C1=CN(C(=O)Cc2ccccc2)C=C(C(=O)OCC)C1c1ccccc1 | Active | 176% |  |
| CCOC(=O)C1=CN(C(=O)c2ccc(Cl)cc2)C=C(C(=O)OCC)C1c1ccccc1 | 237% | 120% | Kd [9]: 74 µM |
| CCOC(=O)C1=CN(C(=O)c2ccc(OC)cc2)C=C(C(=O)OCC)C1c1ccccc1 |  | 120% | Activity (CAL-62 [10]): Tde; Activity (CAL-62 [11]): Active; Activity [12]: inactive; Activity (CAL-62 [13]): Tde; Kd [9]: 72 µM |
| CCOC(=O)C1=CN(C(=O)c2ccsc2)C=C(C(=O)OCC)C1c1ccccc1 |  | 120% | Activity [1]: inactive |
| CCOC(=O)C1=CN(C(=O)c2cccc(OC)c2)C=C(C(=O)OCC)C1c1ccccc1 | 217% |  | Activity (CAL-62 [14]): Active; inhibition at 50 µM (CAL-62 [15]): 53%; Activity (CAL-62 [10]): Tde; inhibition at 50 µM (CAL-62 [16]): 53%; Activity (CAL-62 [11]): Active; Activity ([12]; filed as activator): Active; Activity [17]: inactive; Activity (CAL-62 [13]): Tde; Activity [18]: inactive; Activity [19]: inactive; Kd [9]: 78 µM |
| CCOC(=O)C1=CN(C(=O)c2cccc(Cl)c2)C=C(C(=O)OCC)C1c1ccccc1 | 204% | 120% |  |
| CCOC(=O)C1=CN(C(=O)c2cccs2)C=C(C(=O)OCC)C1c1ccccc1 |  | 120% |  |
| CCOC(=O)C1=CN(C(=O)c2cccc(F)c2)C=C(C(=O)OCC)C1c1ccccc1 | 196% | 120% |  |
| CCOC(=O)C1=CN(C(=O)c2ccc(F)cc2)C=C(C(=O)OCC)C1c1ccccc1 | 142% | 120% |  |
| CCOC(=O)C1=CN(C(=O)c2cc(OC)c(OC)c(OC)c2)C=C(C(=O)OCC)C1c1ccccc1 | 269% | 128% | Activity ([12]; filed as activator): 175% |
| CCOC(=O)C1=CN(C(=O)c2ccccc2)C=C(C(=O)OCC)C1c1ccccc1 | 188% | 157% |  |
| CCOC(=O)C1=CN(C(=O)c2cccc([N+](=O)[O-])c2)C=C(C(=O)OCC)C1c1ccccc1 |  | 120% |  |
| CCOC(=O)C1=CN(C(=O)c2ccco2)C=C(C(=O)OCC)C1c1ccccc1 |  | 120% |  |
| CCOC(=O)C1=CN(C(=O)C2CCCCC2)C=C(C(=O)OCC)C1c1ccccc1 | Active | 120% |  |
